In PubChem BioAssay AID623895 (Broad Institute, 2012):
Active and inactive are the calls of the source.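 The calls were made as follows: active = compounds with an ATP-loss curve whose half-maximal dose stays within twice the top dose, in every run; inconclusive = mixed run calls, weak flat effects or poor fits; inactive = the rest, including opposite-direction effects.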

Tests used:
[1] = system: ldlA[mSR-BI] CHO cells viability, ATP luminescence, 24 h; assay: cytotoxicity in ldlA[mSR-BI] CHO cells, dose response, cytotoxicity control for SR-BI HDL uptake inhibitor project, cell-based, 24 h, ATP luminescence, dry powder, set 6 (AID 623895)
How it was run: (§1)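 material = ldlA[mSR-BI] cells | dosing = Eight-point compound dose series | incubation = 24 h at 37 °C, read after 10 min | signal = ATP luminescence (Cell Titer Glo) | read-out basis = viability IC50 from dose-response fit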

[2] = as above; settings: ldlA[mSR-BI] CHO cells viability, ATP luminescence, 24 h; at 35 µM (top of the series)
How it was run: as §1

Row | Structure (SMILES) | AC50 [1] [µM] | activity change, negative = cytotoxicity [2]
1 | CCCCCCC1CCC/C1=N\NC(N)=S (stereo not drawn) | 3.81 | –
2 | COc1c(NC(=O)C(=O)c2ccc(OCCN3CCOCC3)c3ccccc23)cc(C(C)(C)C)cc1NS(C)(=O)=O | 34.3 | –
3 | C[C@@H]1CN([C@H](C)CO)C(=O)c2cc(NC(=O)Cc3cn(C)c4ccccc34)ccc2O[C@H]1CN(C)S(=O)(=O)c1ccc(Cl)cc1 | – | -19.8% (inactive)
4 | O=C(O)CC(C(=O)Nc1cccc(C(F)(F)F)c1)C1CCCO1 (stereo not drawn) | – | -9.62% (inactive)
5 | C[C@@H]1CN([C@H](C)CO)C(=O)c2cc(NC(=O)C3CCOCC3)ccc2O[C@H]1CN(C)S(=O)(=O)c1ccc(Cl)cc1 | – | -5.21% (inactive)
6 | C[C@@H]1CN([C@@H](C)CO)C(=O)c2cc(NC(=O)NC3CCCCC3)ccc2O[C@H]1CN(C)Cc1ccncc1 | – | 5.45% (inactive)
7 | Cc1ccccc1-c1ccc2c(c1)O[C@H](CN(C)C(=O)Nc1ccc(F)cc1)[C@H](C)CN([C@H](C)CO)S2(=O)=O | – | -28.5% (inactive)
8 | CC(C)NC(=O)Nc1cccc2c1O[C@@H](CN(C)Cc1ccc(C(F)(F)F)cc1)[C@@H](C)CN([C@@H](C)CO)C2=O | – | -11.3% (inactive)
9 | CO[C@H]1CN(C)C(=O)c2ccc(NC(=O)C3CCCC3)cc2OC[C@@H](C)N(C(=O)CC2CC2)C[C@@H]1C | – | -11.9% (inactive)
10 | C[C@H](C(=O)NC1CCCC1)N(C(=O)Cn1nnc(-c2ccc3c(c2)OCO3)n1)C1CCCCC1 | – | -16.5% (inactive)
11 | COc1ccc(NC(=O)Nc2ccc3c(c2)C(=O)N([C@H](C)CO)C[C@@H](C)[C@H](CN(C)S(=O)(=O)c2ccc(Cl)cc2)O3)cc1 | – | -15.6% (inactive)
12 | C[C@@H]1CN([C@@H](C)CO)C(=O)Cc2cc(N(C)C)ccc2O[C@@H]1CN(C)Cc1ccc(C(=O)O)cc1 | – | 4.97% (inactive)
13 | COc1ccc(CN(C)C[C@@H]2Oc3ccc(NC(=O)Cc4cn(C)c5ccccc45)cc3C(=O)N([C@H](C)CO)C[C@H]2C)cc1 | – | -17.6% (inactive)
14 | C[C@@H]1CN([C@H](C)CO)C(=O)c2cc(NC(=O)c3ccncc3)ccc2O[C@H]1CN(C)S(=O)(=O)c1ccc(Cl)cc1 | – | 4.97% (inactive)
15 | C[C@@H]1CN([C@H](C)CO)C(=O)c2cc(NC(=O)Cc3cn(C)c4ccccc34)ccc2O[C@H]1CN(C)S(=O)(=O)c1ccc(F)cc1 | – | -29.1% (inactive)
16 | C[C@@H]1CN([C@H](C)CO)C(=O)Cc2cc(NC(=O)Cc3cn(C)c4ccccc34)ccc2O[C@H]1CN(C)S(=O)(=O)c1ccc(F)cc1 | – | -0.321% (inactive)
17 | C[C@@H]1CN([C@H](C)CO)C(=O)c2cc(NC(=O)Cc3cn(C)c4ccccc34)ccc2O[C@H]1CN(C)Cc1ccc(C(=O)O)cc1 | – | -1% (inactive)
18 | C[C@@H]1CN([C@H](C)CO)C(=O)c2cc(NC(=O)CCCCCC(=O)Nc3ccccc3N)ccc2O[C@H]1CN(C)S(=O)(=O)c1ccc(Cl)cc1 | – | -0.144% (inactive)
19 | C[C@@H]1CN([C@H](C)CO)C(=O)c2cc(NC(=O)Nc3ccc(C(F)(F)F)cc3)ccc2O[C@H]1CN(C)S(=O)(=O)c1ccc(Cl)cc1 | – | -31.8% (inactive)
20 | CNC[C@@H]1Oc2ccc(NC(=O)Cc3cn(C)c4ccccc34)cc2C(=O)N([C@H](C)CO)C[C@H]1C | – | 14.8% (inactive)
21 | O=C(C[C@@H]1CC[C@@H](NC(=O)CC2CC2)[C@H](CO)O1)NCc1ccc(Cl)cc1 | – | -2.93% (inactive)
22 | C[C@@H]1CN([C@H](C)CO)C(=O)c2cc(NC(=O)C3CCCCC3)ccc2O[C@H]1CN(C)S(=O)(=O)c1ccc(Cl)cc1 | – | -30.6% (inactive)
23 | C[C@@H]1CN([C@H](C)CO)C(=O)c2cc(NC(=O)Nc3ccc(F)cc3)ccc2O[C@H]1CN(C)S(=O)(=O)c1ccc(Cl)cc1 | – | -20.6% (inactive)
24 | C[C@@H]1CN([C@H](C)CO)C(=O)c2cc(NC(=O)Cc3cn(C)c4ccccc34)ccc2O[C@H]1CN(C)C(=O)Nc1cccc2ccccc12 | – | -4.64% (inactive)
25 | CO[C@@H]1CN(C)C(=O)c2ccc(NC(=O)C3CC3)cc2OC[C@@H](C)N(Cc2ccncc2)C[C@H]1C | – | -2.35% (inactive)
26 | C[C@@H]1CN([C@H](C)CO)C(=O)c2cc(NC(=O)Cc3cn(C)c4ccccc34)ccc2O[C@@H]1CN(C)S(=O)(=O)c1ccc(Cl)cc1 | – | -21.3% (inactive)
27 | C[C@H]1CN([C@@H](C)CO)C(=O)c2cc(NC(=O)Cc3cn(C)c4ccccc34)ccc2O[C@@H]1CN(C)S(=O)(=O)c1ccc(Cl)cc1 | – | -20.1% (inactive)

Row | Structure (SMILES) | AC50 [1] [µM] | activity change, negative = cytotoxicity [2]
28 | C[C@@H]1CN([C@H](C)CN(C)C)C(=O)c2cc(NC(=O)Cc3cn(C)c4ccccc34)ccc2O[C@H]1CN(C)S(=O)(=O)c1ccc(Cl)cc1 | 15.3 | –
29 | C[C@@H]1CN([C@H](C)CO)C(=O)c2cc(N(C)C)ccc2O[C@H]1CN(C)S(=O)(=O)c1ccc(Cl)cc1 | – | -23.7% (inactive)
30 | C[C@@H]1CN([C@@H](C)CO)C(=O)Cc2cc(NS(C)(=O)=O)ccc2O[C@@H]1CN(C)Cc1ccc(C(F)(F)F)cc1 | – | -12.8% (inactive)
31 | C[C@H](CO)N1C[C@H](C)[C@@H](CN(C)S(=O)(=O)c2ccc(Cl)cc2)Oc2ccc(NC(=O)Cc3cn(C)c4ccccc34)cc2C1=O | – | -25.3% (inactive)
32 | COc1cc(OC)cc(C(=O)Nc2nc(-c3ccc4c(c3)CCN4C(=O)CN3CCOCC3)cs2)c1 | – | 3.74% (inactive)
33 | Cc1ccccc1-c1ccc2c(c1)O[C@@H](CN(C)C(=O)Nc1ccc(F)cc1)[C@H](C)CN([C@@H](C)CO)S2(=O)=O | – | -23.7% (inactive)
34 | C[C@@H]1CN([C@H](C)CO)C(=O)c2cc(NC(=O)Cc3cn(C)c4ccccc34)ccc2O[C@H]1CN(C)C(=O)NC1CCCCC1 | – | 5.85% (inactive)
35 | C[C@@H]1CN([C@H](C)CO)C(=O)c2cc(NC(=O)CCCN(C)C)ccc2O[C@H]1CN(C)S(=O)(=O)c1ccc(Cl)cc1 | – | 15.7% (inactive)
36 | C[C@@H]1CN([C@H](C)CO)C(=O)c2cc(NC(=O)CCN3CCOCC3)ccc2O[C@H]1CN(C)S(=O)(=O)c1ccc(Cl)cc1 | – | 19.5% (inactive)
37 | C[C@@H]1CN([C@H](C)CO[Si](C)(C)C(C)(C)C)C(=O)c2cc(NC(=O)C3CCCCC3)ccc2O[C@H]1CN(C)C(=O)c1ccc(Cl)cc1 | – | -16.8% (inactive)
38 | O=C1C2C3C=CC(C3)C2C(=O)N1c1cccc(N2C(=O)C3C4C=CC(C4)C3C2=O)n1 (stereo not drawn) | – | -8.55% (inactive)
39 | C[C@@H]1CN([C@@H](C)CO)C(=O)Cc2cc(NS(=O)(=O)c3cn(C)cn3)ccc2O[C@H]1CN(C)Cc1ccc(Cl)c(Cl)c1 | – | 3.09% (inactive)
40 | COCC(=O)N1CCc2cc(-c3csc(NC(=O)c4cc(OC)cc(OC)c4)n3)ccc21 | – | 3.3% (inactive)
41 | COc1ccc(NC(=O)N(C)C[C@@H]2Oc3ccc(NC(=O)Cc4cn(C)c5ccccc45)cc3C(=O)N([C@H](C)CO)C[C@H]2C)cc1 | – | 13.1% (inactive)
42 | CC(C)CN(C(=O)COC(=O)C12CC3CC(CC(O)(C3)C1)C2)C1CCS(=O)(=O)C1 (stereo not drawn) | – | -14.1% (inactive)
43 | C[C@@H]1CN([C@H](C)CO)C(=O)c2cc(NC(=O)CCC(F)(F)F)ccc2O[C@H]1CN(C)S(=O)(=O)c1ccc(Cl)cc1 | – | -19.4% (inactive)
44 | C[C@H]1CN([C@@H](C)CO)C(=O)c2cc(NC(=O)Cc3cn(C)c4ccccc34)ccc2O[C@H]1CN(C)S(=O)(=O)c1ccc(Cl)cc1 | – | -23.6% (inactive)
45 | C[C@H](CO)N1C[C@H](C)[C@H](CN(C)S(=O)(=O)c2ccc(Cl)cc2)Oc2ccc(NC(=O)Cc3cn(C)c4ccccc34)cc2C1=O | – | -19.8% (inactive)
46 | CC(C)NC(=O)Nc1ccc2c(c1)C(=O)N([C@H](C)CO)C[C@@H](C)[C@H](CN(C)S(=O)(=O)c1ccc(Cl)cc1)O2 | – | 3.09% (inactive)
47 | C[C@@H]1CN([C@H](C)CO)C(=O)c2cc(NS(=O)(=O)c3ccc(F)cc3)ccc2O[C@H]1CN(C)S(=O)(=O)c1ccc(Cl)cc1 | – | -2.92% (inactive)
48 | C[C@@H]1CN([C@H](C)CO)C(=O)c2cc(NC(=O)Cc3cn(C)c4ccccc34)ccc2O[C@H]1CN(C)Cc1ccc(-c2ccccc2)cc1 | – | -34.9% (inactive)
49 | C[C@H](CO)N1C[C@H](C)[C@H](CN(C)CC2CCCCC2)Oc2c(NS(=O)(=O)c3cn(C)cn3)cccc2C1=O | – | 5.52% (inactive)
50 | COc1ccc(CN(C)C[C@@H]2Oc3ccc(NC(=O)CCCN(C)C)cc3C(=O)N([C@H](C)CO)C[C@H]2C)cc1 | – | 12.2% (inactive)
51 | C[C@@H]1CN([C@H](C)CN)C(=O)c2cc(NC(=O)Cc3cn(C)c4ccccc34)ccc2O[C@H]1CN(C)S(=O)(=O)c1ccc(Cl)cc1 | – | -0.334% (inactive)
52 | CO[C@H]1CN(C)C(=O)c2cc(NC(=O)c3ccccc3F)ccc2OC[C@@H](C)N(C(C)=O)C[C@@H]1C | – | 1.07% (inactive)
53 | COc1ccc(-c2nnn(CC(=O)N(C3CCCCC3)C(C)C(=O)NC3CCCCC3)n2)cc1OC (stereo not drawn) | – | -9.26% (inactive)
